Bioassay records from PubChem.
RGS4 pot: RGS4 potentiators or activators, primary screen, cell-based, HEK293 M3R inducible RGS4, calcium flux; 0.92% of 310,000 active; AID 463111, 2010; B-score at 10 µM; carbachol calcium flux Fluo4; hits give low values;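 active means B-score of the integrated calcium signal more than 4 SD below the library mean, with starting fluorescence not abnormally high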;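 further: negative B-score means reduced calcium response which marks RGS4 activation or potentiation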
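Detection: kinetic calcium fluorescence imaging with Fluo4-AM dye, 2 µM / Material: HEK293 cells with stable M3R and inducible RGS4 / Schedule: recording 10 s baseline at 1 Hz, 100 s post-agonist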
MrgX1 agonist: agonists of human MrgX1 receptor, primary screen, HEK293 cells, Fluo-4 calcium flux | Fluo-4 calcium fluorescence, agonist mode; hits give high values | Mas-related G-protein coupled receptor member X1 (Homo sapiens), Q96LB2 | 0.44% of 310,000 active | B-score at 10 µM;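 active means calcium response B-score plate-corrected fluorescence ratio at least 3 library SD, with starting fluorescence B-score inside 5 SD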
Target sequence (Q96LB2 whole entry, looked up): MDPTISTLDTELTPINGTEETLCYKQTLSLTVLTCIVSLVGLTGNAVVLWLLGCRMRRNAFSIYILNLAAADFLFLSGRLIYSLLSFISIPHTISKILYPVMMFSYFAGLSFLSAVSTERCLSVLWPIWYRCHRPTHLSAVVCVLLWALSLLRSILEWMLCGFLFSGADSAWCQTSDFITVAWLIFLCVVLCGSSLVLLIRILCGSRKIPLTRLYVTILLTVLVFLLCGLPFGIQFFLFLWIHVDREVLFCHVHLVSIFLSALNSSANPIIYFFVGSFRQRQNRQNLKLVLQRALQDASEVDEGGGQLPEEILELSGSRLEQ
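System: HEK293 cells stably expressing human MrgX1 receptor; Dosing: test compound in the initial addition of three; Schedule: overnight plating, then 30 min 37 °C plus 30 min room-temperature dye loading; Detection: kinetic calcium dye fluorescence, Fluo-4 NW; Controls: per-plate positive and negative controls for Z′ factor.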
MrgX1 antagonist: antagonists of human MrgX1 receptor, primary screen, HEK293 cells, Fluo-4 calcium flux. Mas-related G-protein coupled receptor member X1 (Homo sapiens), Q96LB2. BAM8-22 antagonism; hits give low values. B-score at 10 µM. 1.3% of 310,000 active;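 active means calcium-response B-score plate-corrected more than 3 library SD below zero, starting fluorescence within 5 deviations, no agonist response on first addition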;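 further: peak minus trough fluorescence over baseline after final BAM8-22 challenge near maximal dose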
RGS4 inh: RGS4 inhibitors, primary screen, cell-based, HEK293 M3R inducible RGS4, calcium flux. Fluo-4 calcium flux; hits give high values; triggered by carbachol at its EC20. B-score at 10 µM. AID 463165, 2010. 0.45% of 310,000 active;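 active means B-score, a plate-corrected calcium signal, over three deviations above library mean, with baseline fluorescence within five deviations of library mean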;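 further: RGS4 expression induced by doxycycline in cells with stable M3 receptor; B-score is computed from the integrated fluorescence ratio over baseline after carbachol; higher B-score means a larger calcium signal and so more RGS4 inhibition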
Target sequence (P49798 whole entry, looked up): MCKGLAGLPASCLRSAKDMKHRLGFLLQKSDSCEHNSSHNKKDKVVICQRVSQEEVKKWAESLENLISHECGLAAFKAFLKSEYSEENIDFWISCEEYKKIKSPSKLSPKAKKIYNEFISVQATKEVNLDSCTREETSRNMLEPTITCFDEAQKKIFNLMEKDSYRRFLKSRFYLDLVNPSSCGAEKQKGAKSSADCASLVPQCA
MrgX1 allo act: positive allosteric modulators of MrgX1, primary screen, HEK293 cells, Fluo-4 calcium flux; B-score at 10 µM; AID 588675, 2011; FDSS; hits give high values; Mas-related G-protein coupled receptor member X1 (Homo sapiens), Q96LB2; 0.63% of 310,000 active;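 active means plate-corrected calcium response at least 3 library SD above typical, normal starting fluorescence, not activating the receptor alone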;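 further: compound read alongside a low EC10 to EC30 dose of BAM8-22 agonist; peak minus trough fluorescence over baseline measured at the second addition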
MrgX1 antag conf: MrgX1 receptor antagonists, duplicate retest, confirmation, HEK293 cells, Fluo-4 calcium flux. shares compounds with MrgX1 antagonist. BAM8-22 calcium flux; hits give low values. remaining BAM8-22 calcium response % of control (hits give low values), % at 10 µM. 19% of 2,300 active;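 active means remaining agonist calcium response no higher than 100% minus 3 SD of agonist-only control wells, with starting fluorescence near control levels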;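 further: agonist BAM8-22 given at a near maximal EC90 to ECmax level; peak minus minimum fluorescence divided by baseline after agonist addition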
HEK293 Ca flux: nonspecific calcium signal in parental HEK293, confirmation, counter-screen for MrgX1 antagonist project, parental HEK293 cells, Fluo-4 calcium flux; AID 624111, 2012; shares compounds with MrgX1 antagonist; 2% of 4,000 active; Fluo-4 calcium fluorescence, FDSS; fluorescence ratio F(max-min)/F0 at 10 µM;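 active means duplicate-averaged calcium fluorescence ratio at least three times the standard deviation of buffer wells, a nonspecific response in parental cells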
HEK293 Ca counter: calcium response in parental HEK293 cells, primary screen, counter-screen for MrgX1 allosteric activator project, cell-based, Fluo-4 calcium flux, duplicate. shares compounds with MrgX1 antagonist. AID 624114, 2012. Fluo-4 fluorescence ratio; hits give high values. fluorescence ratio F(max-min)/F0 at 10 µM. 0.4% of 4,000 active;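 active means calcium fluorescence ratio, averaged over duplicates, at least 3 SD of the buffer-well ratio, meaning a nonspecific response in receptor-free cells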;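 further: untransfected parental HEK293 lacking MrgX1 used as counterscreen for MrgX1 allosteric activators; fluorescence change taken during the second addition on a kinetic imager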
HEK293 Ca cntr2: calcium response in parental HEK293 cells, primary screen, counter-screen for MrgX1 agonist project, cell-based, Fluo-4 calcium flux, duplicate, agonist mode; shares compounds with MrgX1 antagonist; Fluo-4 calcium fluorescence (FDSS); hits give high values; fluorescence ratio F(max-min)/F0 at 10 µM; 8.7% of 4,000 active;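 active means calcium fluorescence ratio at least three times the spread of buffer wells, meaning a non-specific response in parental cells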
Large screens that a line does not name were inactive (follow-up assays come after a bar, where shown). An excerpt weighted towards active compounds, which were near 3.5% of everything screened.

CCCn1nnc(NCc2ccc(OCc3cccs3)c(OC)c2)n1	none
COc1cc(/C=C2\C(=N)N3N=C(C)SC3=NC2=O)cc(OC)c1OCCOc1ccccc1C	none
COc1ccc(C2NC(C(=O)O)Cc3c2[nH]c2ccccc32)cc1OC (centres undefined)	MrgX1 antagonist -6.73 | MrgX1 antag conf inactive | HEK293 Ca flux inactive | HEK293 Ca counter inactive | HEK293 Ca cntr2 inactive
O=[N+]([O-])c1ccccc1S(=O)(=O)N1CCN(C2CCCC2)CC1	none
Cn1nc(N)c2c(-c3ccc(Cl)cc3)c(C#N)c(N)nc21	MrgX1 antagonist -4.7 | MrgX1 antag conf inactive | HEK293 Ca flux inactive | HEK293 Ca counter inactive | HEK293 Ca cntr2 inactive
COc1ccc(C(C)=O)cc1CN1C(=O)NC(CC(C)C)C1=O (centres undefined)	none
Nc1ccc(C23CC4CC(CC(CO)(C4)C2)C3)cc1	none
Nc1c(S(=O)(=O)c2cccs2)c2nc3ccccc3nc2n1CC1CCCO1 (centres undefined)	MrgX1 antagonist -7 (no result: RGS4 pot, RGS4 inh) | MrgX1 antag conf inactive | HEK293 Ca flux inactive | HEK293 Ca counter inactive | HEK293 Ca cntr2 inactive
O=C(NC(=S)Nc1ccccc1N1CCOCC1)c1cccs1	MrgX1 antagonist -4.7 | MrgX1 antag conf inactive | HEK293 Ca flux inactive | HEK293 Ca counter inactive | HEK293 Ca cntr2 inactive
CC1CC(C)CN(C(=O)CCC(=O)Nc2nnc(C(C)C)s2)C1 (centres undefined)	none
CCCCCNC(=O)C1CC=CCC1C(=O)O (centres undefined)	none
COc1cccc(CC2(CO)CCCN(Cc3cn[nH]c3-c3ccccc3)C2)c1 (centres undefined)	MrgX1 antagonist -5.01 | MrgX1 antag conf 72.3% | HEK293 Ca flux inactive | HEK293 Ca counter inactive | HEK293 Ca cntr2 inactive
O=C1CC(N2CCSCC2)C(=O)N1c1cccc(Br)c1 (centres undefined)	MrgX1 antagonist -9.1 | MrgX1 antag conf inactive | HEK293 Ca flux inactive | HEK293 Ca counter inactive | HEK293 Ca cntr2 inactive
CCOC(=O)C1CCCN(S(=O)(=O)c2cc3c4c(c2)CCN4C(=O)CC3)C1 (centres undefined)	MrgX1 antagonist -4.83 | MrgX1 antag conf inactive | HEK293 Ca flux inactive | HEK293 Ca counter inactive | HEK293 Ca cntr2 inactive
CC(=O)NC1C(=O)N(CCN2CCOCC2)c2ccc(F)cc21 (centres undefined)	MrgX1 antagonist -5.35 | MrgX1 antag conf 60.5% | HEK293 Ca flux inactive | HEK293 Ca counter inactive | HEK293 Ca cntr2 inactive
CC(=O)NC1C(=O)N(CCN2CCOCC2)c2ccc(Cl)cc21 (centres undefined)	MrgX1 antagonist -8.71 | MrgX1 antag conf inactive | HEK293 Ca flux inactive | HEK293 Ca counter inactive | HEK293 Ca cntr2 inactive
O=C(Nc1cccc(Br)c1)c1ccc(Cl)c(S(=O)(=O)N2CCOCC2)c1	MrgX1 antagonist -4.69 | MrgX1 antag conf 79.6% | HEK293 Ca flux inactive | HEK293 Ca counter inactive | HEK293 Ca cntr2 inactive
O=C(Nc1ccc(-c2ccccc2)cc1)c1ccc2c(c1)S(=O)(=O)c1ccccc1C2=O	MrgX1 antagonist -4.69 | MrgX1 antag conf inactive | HEK293 Ca flux inactive | HEK293 Ca counter inactive | HEK293 Ca cntr2 inactive
O=C(Nc1cccnc1)c1cc(-c2ccc(Br)cc2)on1	MrgX1 antagonist -8.7 | MrgX1 antag conf inactive | HEK293 Ca flux inactive | HEK293 Ca counter inactive | HEK293 Ca cntr2 inactive
CC(=O)NN(O)C1N(C)C(=O)N(Cc2ccccc2)C1(C)C (centres undefined)	none
Cc1ccc(S(=O)(=O)N2CCN(CC(O)c3ccccc3)CC2)cc1C (centres undefined)	MrgX1 antagonist -4.96 | MrgX1 antag conf inactive | HEK293 Ca flux inactive | HEK293 Ca counter inactive | HEK293 Ca cntr2 inactive
CC(=O)c1ccc(OCC(C)Oc2ccc(C#N)cc2)cc1 (centres undefined)	none
CCN1CCc2nc(NC(=O)C(c3ccccc3)c3ccccc3)sc2C1	MrgX1 antagonist -5.76 | MrgX1 antag conf inactive | HEK293 Ca flux inactive | HEK293 Ca counter inactive | HEK293 Ca cntr2 inactive
CC(C)CCN1C(Nc2ccccc2)=NC[C@@H]1CC(C)C	none
CC[N+]1(CC)CC2CCC(C)(C1)C2(C)C (centres undefined)	none
C=CCOc1c(Br)cc(CNn2nnnc2N)cc1OCC	MrgX1 antagonist -4.8 | MrgX1 antag conf inactive | HEK293 Ca flux inactive | HEK293 Ca counter inactive | HEK293 Ca cntr2 inactive
Cc1sc2nc(CSc3ccccc3)nc(N3CCC(C(N)=O)CC3)c2c1C	MrgX1 antagonist -11 | MrgX1 antag conf inactive | HEK293 Ca flux inactive | HEK293 Ca counter inactive | HEK293 Ca cntr2 inactive
COc1cc(NC(=O)CCN2CCN(c3ccccc3F)CC2)cc(OC)c1	MrgX1 antagonist -4.83 | MrgX1 antag conf inactive | HEK293 Ca flux inactive | HEK293 Ca counter inactive | HEK293 Ca cntr2 inactive
C=CCn1c(CC(=O)OC)csc1=Nc1ccc(C(C)=O)cc1	MrgX1 antagonist -5.2 | MrgX1 antag conf inactive | HEK293 Ca flux inactive | HEK293 Ca counter inactive | HEK293 Ca cntr2 inactive
Cc1ccc(CNC(=S)NC2CCCCC2)cc1	none
CCCCCNC(=O)c1cc(S(=O)(=O)N2CCCCC2)ccc1F	MrgX1 antagonist -7.91 | MrgX1 antag conf inactive | HEK293 Ca flux inactive | HEK293 Ca counter inactive | HEK293 Ca cntr2 inactive
COC(=O)C(C)Sc1nc2c(c(=O)n(C)c(=O)n2C)n1CCC(C)C (centres undefined)	none
CC(C)(C)c1ccc(C(=O)NCC(=O)OCCN2C(=O)c3ccccc3C2=O)cc1	none
Cc1ccc(C2(CC(=O)O)CCOC(C)(C)C2)cc1 (centres undefined)	none
COCCCN1C(=O)c2[nH]nc(-c3ccccc3O)c2C1c1ccc(Cl)cc1 (centres undefined)	MrgX1 antagonist -4.81 | MrgX1 antag conf inactive | HEK293 Ca flux inactive | HEK293 Ca counter inactive | HEK293 Ca cntr2 inactive
